According to ChEMBL document CHEMBL4196195, “( R)- N-(1-Methyl-2-hydroxyethyl)-13-( S)-methyl-arachidonamide (AMG315): A Novel Chiral Potent Endocannabinoid Ligand with Stability to Metabolizing Enzymes” (J Med Chem, 2018):
Calls of active or inactive are those of the source.

Columns and labels:
Cannabinoid receptor 1 [1] = target: T1, Cannabinoid receptor 1 (Rattus norvegicus, UniProt P20272); assay: Displacement of [3H]CP-55,940 from CB1 receptor in rat brain membranes in absence of FAAH inhibitor PMSF by radioligand binding assay; type: cell membranes, Membrane
T1 sequence (P20272 whole entry): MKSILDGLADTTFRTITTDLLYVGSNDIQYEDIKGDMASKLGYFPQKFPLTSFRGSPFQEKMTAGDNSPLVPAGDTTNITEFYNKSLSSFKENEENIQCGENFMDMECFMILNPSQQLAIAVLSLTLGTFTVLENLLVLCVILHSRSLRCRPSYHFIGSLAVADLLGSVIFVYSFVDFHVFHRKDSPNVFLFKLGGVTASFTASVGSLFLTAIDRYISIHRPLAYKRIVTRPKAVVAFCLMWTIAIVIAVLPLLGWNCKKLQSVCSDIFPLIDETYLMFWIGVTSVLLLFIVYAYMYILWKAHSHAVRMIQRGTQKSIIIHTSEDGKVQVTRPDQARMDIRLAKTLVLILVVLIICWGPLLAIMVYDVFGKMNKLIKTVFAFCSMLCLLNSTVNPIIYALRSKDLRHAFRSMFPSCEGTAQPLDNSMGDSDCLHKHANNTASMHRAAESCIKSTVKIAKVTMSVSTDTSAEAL

Cannabinoid receptor 1 [2] = target: T1, Cannabinoid receptor 1; assay: Displacement of [3H]CP-55,940 from CB1 receptor in rat brain membranes in presence of FAAH inhibitor PMSF by radioligand binding assay; type: cell membranes, Membrane
[3] = target: T2, FAAH (fatty-acid amide hydrolase 1) (Homo sapiens, UniProt O00519); assay: Stability assessed as human FAAH-mediated compound hydrolysis by LC-MS/MS analysis; type: ADME; conditions: human FAAH (fatty-acid amide hydrolase 1), read-out: Stability
T2 sequence (O00519 whole entry): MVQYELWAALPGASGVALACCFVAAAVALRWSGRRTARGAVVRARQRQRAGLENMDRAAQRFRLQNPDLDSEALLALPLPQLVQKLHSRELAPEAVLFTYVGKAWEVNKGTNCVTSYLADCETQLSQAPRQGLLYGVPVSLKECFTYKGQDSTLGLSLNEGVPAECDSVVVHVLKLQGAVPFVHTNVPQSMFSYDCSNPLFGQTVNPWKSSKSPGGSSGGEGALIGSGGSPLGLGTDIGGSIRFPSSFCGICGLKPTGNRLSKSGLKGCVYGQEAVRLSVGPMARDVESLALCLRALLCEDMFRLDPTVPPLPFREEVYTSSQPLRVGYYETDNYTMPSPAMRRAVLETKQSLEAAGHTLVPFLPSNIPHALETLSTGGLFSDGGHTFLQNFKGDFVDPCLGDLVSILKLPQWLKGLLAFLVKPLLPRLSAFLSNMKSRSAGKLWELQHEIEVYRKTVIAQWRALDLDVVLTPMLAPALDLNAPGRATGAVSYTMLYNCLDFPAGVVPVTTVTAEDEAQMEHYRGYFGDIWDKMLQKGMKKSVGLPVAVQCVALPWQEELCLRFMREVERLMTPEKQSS
Summary of the method: (§1)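 Expressed, partially purified rat or human FAAH incubated with compound, or AEA as reference substrate, for 30 min. Aliquots at time points quenched in acetonitrile to precipitate protein. Remaining compound measured by LC-MS/MS on a cyano column with 10 mM ammonium acetate pH 7.3/methanol at 0.5 mL/min.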

Cannabinoid receptor 2 [4] = target: Cannabinoid receptor 2 (Homo sapiens, UniProt P34972); assay: Displacement of [3H]CP-55,940 from human CB2 receptor expressed in HEK293 cell membranes in absence of FAAH inhibitor PMSF by radioligand binding assay
Cannabinoid receptor 2 (Homo sapiens, UniProt P34972), sequence (P34972 whole entry): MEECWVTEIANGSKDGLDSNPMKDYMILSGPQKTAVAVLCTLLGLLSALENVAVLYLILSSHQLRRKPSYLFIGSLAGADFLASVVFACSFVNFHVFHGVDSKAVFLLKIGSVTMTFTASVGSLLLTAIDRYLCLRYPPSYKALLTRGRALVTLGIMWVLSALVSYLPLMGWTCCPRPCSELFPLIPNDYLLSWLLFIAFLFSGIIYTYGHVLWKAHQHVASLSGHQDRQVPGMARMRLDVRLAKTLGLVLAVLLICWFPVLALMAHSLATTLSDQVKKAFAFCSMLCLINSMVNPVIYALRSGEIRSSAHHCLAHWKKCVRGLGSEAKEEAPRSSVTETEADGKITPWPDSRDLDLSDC

Cannabinoid receptor 2 [5] = target: Cannabinoid receptor 2 (Mus musculus, UniProt P47936); assay: Displacement of [3H]CP-55,940 from mouse CB2 receptor expressed in HEK293 cell membranes in absence of FAAH inhibitor PMSF by radioligand binding assay
Cannabinoid receptor 2 (Mus musculus, UniProt P47936), sequence (P47936 whole entry): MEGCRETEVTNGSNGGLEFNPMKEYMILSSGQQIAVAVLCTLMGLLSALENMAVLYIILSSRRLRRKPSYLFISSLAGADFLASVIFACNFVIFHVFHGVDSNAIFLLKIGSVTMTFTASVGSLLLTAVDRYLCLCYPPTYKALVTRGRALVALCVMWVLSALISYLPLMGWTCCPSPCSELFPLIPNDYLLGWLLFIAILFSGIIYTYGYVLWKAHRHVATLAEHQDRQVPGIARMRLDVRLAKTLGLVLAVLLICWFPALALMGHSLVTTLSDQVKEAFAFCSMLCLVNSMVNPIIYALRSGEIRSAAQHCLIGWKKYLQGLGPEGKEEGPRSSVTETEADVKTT
Summary of the method: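 Membranes from HEK293 cells expressing human or mouse CB2 (preparations lacking FAAH activity), competing against [3H]CP-55,940. IC50 by nonlinear regression, converted to Ki. Three independent experiments run in triplicate; Ki is the mean of the three.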

[6] = target: T2, FAAH (fatty-acid amide hydrolase 1); assay: Stability assessed as half life for human FAAH-mediated compound hydrolysis by LC-MS/MS analysis; type: ADME; conditions: human FAAH (fatty-acid amide hydrolase 1); summary of the method: as §1
Cannabinoid receptor 1 [7] = target: T1, Cannabinoid receptor 1; assay: Agonist activity at rat CB1 receptor expressed in HEK293 cells assessed as inhibition of forskolin-induced cAMP accumulation incubated for 30 mins; type: functional, cell-based
Summary of the method: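 HEK293 cells stably expressing rCB1, harvested with nonenzymatic dissociation reagent, washed in HBSS, 1000–1500 cells/well. Test compound at various concentrations with forskolin (2 μM final) in stimulation buffer, 30 min at room temperature. cAMP read by TR-FRET (Eu-cAMP tracer plus ULight anti-cAMP, 60 min room temperature). Forskolin-stimulated cAMP set to 100%. EC50 from nonlinear regression; two independent experiments in triplicate.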

[8] = target: T3, Prostaglandin G/H synthase 2 (Mus musculus, UniProt Q05769); assay: Stability assessed as mouse COX2-mediated compound oxidation by measuring oxygen consumption by polarographic assay; type: ADME
T3 sequence (Q05769 whole entry): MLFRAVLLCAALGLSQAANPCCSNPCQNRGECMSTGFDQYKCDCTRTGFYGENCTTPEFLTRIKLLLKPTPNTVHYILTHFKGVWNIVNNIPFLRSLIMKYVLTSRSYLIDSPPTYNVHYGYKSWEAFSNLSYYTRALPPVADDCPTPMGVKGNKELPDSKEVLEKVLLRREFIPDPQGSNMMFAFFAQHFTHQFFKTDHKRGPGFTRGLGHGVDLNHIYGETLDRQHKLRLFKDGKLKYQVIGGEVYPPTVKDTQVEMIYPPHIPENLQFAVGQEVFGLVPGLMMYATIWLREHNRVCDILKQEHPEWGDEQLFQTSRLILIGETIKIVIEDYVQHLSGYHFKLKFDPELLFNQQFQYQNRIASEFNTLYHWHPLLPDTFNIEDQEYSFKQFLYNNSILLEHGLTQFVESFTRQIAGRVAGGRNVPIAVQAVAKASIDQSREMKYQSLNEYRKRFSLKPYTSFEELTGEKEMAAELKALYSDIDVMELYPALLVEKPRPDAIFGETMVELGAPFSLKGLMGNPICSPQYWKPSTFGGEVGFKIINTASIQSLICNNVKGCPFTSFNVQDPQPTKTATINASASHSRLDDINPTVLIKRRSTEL

[9] = target: Cannabinoid receptor 1 (Rattus norvegicus) (UniProt P20272); assay: Agonist activity at rat CB1 receptor expressed in HEK293 cells assessed as inhibition of forskolin-induced cAMP accumulation incubated for 30 mins relative to 500 nM CP-55,940; type: functional, cell-based
Cannabinoid receptor 1 (Rattus norvegicus), sequence (P20272 whole entry): as the sequence (P20272 whole entry) above

Mus musculus [10] = assay: Antiallodynic activity in CD1 mouse model of CFA-induced inflammatory pain assessed as increase in CFA-reduced mechanical paw withdrawal threshold at 20 mg/kg, ip measured at 120 mins post injection; type: functional, organism-based
Summary of the method: (§2)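 Adult male mice (39 ± 10 g), wild-type CD1 or CB1 KO on CD1 background, single housed. CFA:saline 1:1 (20 μL) injected intraplantar into right hind paw; 48 h allowed before dosing. Drug given ip in 5 mL/kg, vehicle group included. Electronic von Frey (90 g probe) after ≥30 min habituation, read in duplicate per paw, at baseline, 48 h post-CFA and 10, 30, 60, 120 min post-dose. Two-way mixed ANOVA with Bonferroni post hoc tests.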

Mus musculus [11] = assay: Antiallodynic activity in CD1 mouse model of CFA-induced inflammatory pain assessed as increase in CFA-reduced mechanical paw withdrawal threshold at 20 mg/kg, ip measured up to 30 mins post injection; type: functional, organism-based; summary of the method: as §2
Mus musculus [12] = assay: Antiallodynic activity in CD1 mouse model of CFA-induced inflammatory pain assessed as increase in CFA-reduced mechanical paw withdrawal threshold at 20 mg/kg, ip measured at 60 mins post injection; type: functional, organism-based; summary of the method: as §2
Mus musculus [13] = assay: Antiallodynic activity in CD1 mouse model of CFA-induced inflammatory pain assessed as increase in CFA-reduced mechanical paw withdrawal threshold at 20 mg/kg, ip measured at 10 mins post injection; type: functional, organism-based; summary of the method: as §2

SMILES | Ki (Cannabinoid receptor 1 [1]) [nM] | Ki (Cannabinoid receptor 1 [2]) [nM] | half-life [3] [min] | Ki (Cannabinoid receptor 2 [4]) [nM] | Ki (Cannabinoid receptor 2 [5]) [nM] | half-life [6] [min] | EC50 (Cannabinoid receptor 1 [7]; read-out: EC50) [nM] | Stability [8] | Emax [9] | Activity (Mus musculus [10]) | Activity (Mus musculus [11]) | Activity (Mus musculus [12]) | Activity (Mus musculus [13]) | EC50 (Cannabinoid receptor 1 [7]; hek293)
CCCCC/C=C\[C@H](C)/C=C\C/C=C\C/C=C\CCCC(=O)NC1CCCC1 | 123 | 79 | 30 | 139 | 387 | – | – | – | – | – | – | – | – | –
CCCCC/C=C\C/C=C\[C@H](C)/C=C\C/C=C\CCCC(=O)NCCO | > 1000 | > 1000 | – | > 1000 | > 1000 | – | – | – | – | – | – | – | – | –
CCCCC/C=C\[C@H](C)/C=C\C/C=C\C/C=C\CCCC(=O)NC1CC1 | 14.7 | 1.5 | – | 4.3 | 57.5 | 25.2 | 0.3 | Stable | 88% | – | – | – | – | –
C#CCNC(=O)CCC/C=C\C/C=C\C/C=C\[C@@H](C)/C=C\CCCCC | 8.6 | 4.3 | 30 | 11.2 | 74 | – | 10.4 | – | 89% | – | – | – | – | –
CCCCC/C=C\C/C=C\C/C=C\C/C=C\CCCC(=O)N[C@H](C)CO [METHANANDAMIDE] | – | – | – | – | > 1000 | – | – | – | – | inactive | Active | Active | Active | –
CCCCC/C=C\[C@H](C)/C=C\C/C=C\C/C=C\CCCC(=O)NCCO | > 1000 | 4.8 | – | 50.5 | 137 | 13.5 | 13.2 | Stable | 88% | – | – | – | – | –
CCCCC/C=C\[C@@H](C)/C=C\C/C=C\C/C=C\CCCC(=O)N[C@H](C)CO | > 1000 | > 1000 | – | – | > 1000 | – | – | – | – | – | – | – | – | –
C[C@H](/C=C\C/C=C\C/C=C\CCCC(=O)NC1CC1)/C=C\CCCCCN=C=S | 20.3 | 15.6 | – | 22.1 | 47.7 | – | – | – | – | – | – | – | – | –
CCCCC/C=C\[C@H](C)/C=C\C/C=C\C/C=C\CCCC(=O)NC1CCC1 | 17.6 | 23.1 | 30 | 6.8 | 90 | – | 36.1 | Stable | 92% | – | – | – | – | –
CCCCC/C=C\C/C=C\[C@@H](C)/C=C\C/C=C\CCCC(=O)NCCO | > 1000 | > 1000 | – | > 1000 | > 1000 | – | – | – | – | – | – | – | – | –
CCCCC/C=C\[C@@H](C)/C=C\C/C=C\C/C=C\CCCC(=O)NCCO | > 1000 | > 1000 | – | > 1000 | > 1000 | – | – | – | inactive | – | – | – | – | Not Active
CCCCC/C=C\C/C=C\C/C=C\[C@@H](C)/C=C\CCCC(=O)NCCO | > 1000 | 520 | – | 188 | > 1000 | – | – | Stable | inactive | – | – | – | – | Not Active
CCCCC/C=C\C/C=C\C/C=C\[C@@H](C)/C=C\CCCC(=O)N[C@H](C)CO | 29.3 | 21.4 | – | 120 | > 1000 | – | 58.3 | Stable | 98% | – | – | – | – | –
C[C@H](/C=C\C/C=C\C/C=C\CCCC(=O)NC1CC1)/C=C\CCCCCN=[N+]=[N-] | 10.5 | 6.3 | – | 8.5 | 13.3 | – | 1.9 | – | 85% | – | – | – | – | –
CCCCC/C=C\[C@H](C)/C=C\C/C=C\C/C=C\CCCC(=O)NCCCl | 45.3 | 3.9 | – | 10.4 | 401 | – | – | – | – | – | – | – | – | –
C[C@H](/C=C\C/C=C\C/C=C\CCCC(=O)N[C@H](C)CO)/C=C\CCCOc1ccccc1 | 65 | 83 | – | 286 | > 1000 | – | – | – | – | – | – | – | – | –
CCCCC/C=C\C/C=C\C/C=C\[C@H](C)/C=C\CCCC(=O)NCCO | 326 | 1.7 | – | 24.7 | 7.5 | – | 4.8 | Stable | 100% | – | – | – | – | –
